# Assays:
# L1210 [1] = test: Antitumor activity in mouse L1210 cells allografted in CDF1 mouse assessed as increase in life span at 3.12 mg/kg, ip administered as qd for 9 days relative to control; format: functional; details: 216 h, route intraperitoneal
# Summary of the method: (§1)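 CDF1 mice inoculated ip with 10^5 L1210 leukemia cells on day 0; compounds in 0.9% saline given ip once daily days 1–9 (nine injections) across a dose-response range. Antitumor activity = mean increase in life span over untreated controls, expressed as % ILS; duplicate experiments, with drug-related deaths and weight loss monitored.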
# [2] = Drug degradation in water solution at 25 degC after 5.5 hrs by reverse phase liquid chromatography; format: physicochemical; details: read-out: Drug degradation
# Summary of the method: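 Parent held at 25 °C and sampled over time. Its disappearance was fitted to a first-order rate equation, and the fraction lost was taken at 5.5 h from that fit.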
# Mus musculus [3] = test: Toxicity in CDF1 mouse assessed as change in body weight at 6.25 mg/kg, ip measured on day 5 relative to control; format: organism-based; parameters: dose 6.25 mg/kg, route intraperitoneal; details: in vivo
# Summary of the method: (§2)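 CDF1 mice were implanted ip with 10^5 L1210 leukemia cells on day 0. Drug in 0.9% saline was given ip once daily on days 1–9 (nine injections) in a dose-response design. Body weight was compared with untreated tumor-bearing controls. The work was done as duplicate experiments.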
# L1210 [4] = test: Antitumor activity in mouse L1210 cells allografted in CDF1 mouse assessed as increase in life span at 6.25 mg/kg, ip administered as qd for 9 days relative to control; format: functional; details: 216 h, route intraperitoneal; summary of the method: as §1
# Mus musculus [5] = test: Toxicity in CDF1 mouse assessed as change in body weight at 1.56 mg/kg, ip measured on day 5 relative to control; format: organism-based; parameters: dose 1.56 mg/kg, route intraperitoneal; details: in vivo; summary of the method: as §2
# Mus musculus [6] = test: Toxicity in CDF1 mouse assessed as change in body weight at 12.5 mg/kg, ip measured on day 5 relative to control; format: organism-based; parameters: dose 12.5 mg/kg, route intraperitoneal; details: in vivo; summary of the method: as §2
# L1210 [7] = test: Antitumor activity in mouse L1210 cells allografted in CDF1 mouse assessed as increase in life span at 0.78 mg/kg, ip administered as qd for 9 days relative to control; format: functional; details: 216 h, route intraperitoneal; summary of the method: as §1
# Mus musculus [8] = test: Toxicity in CDF1 mouse assessed as change in body weight at 3.12 mg/kg, ip measured on day 5 relative to control; format: organism-based; parameters: dose 3.12 mg/kg, route intraperitoneal; details: in vivo; summary of the method: as §2
# Mus musculus [9] = test: Toxicity in CDF1 mouse assessed as change in body weight at 0.78 mg/kg, ip measured on day 5 relative to control; format: organism-based; parameters: dose 0.78 mg/kg, route intraperitoneal; details: in vivo; summary of the method: as §2
# L1210 [10] = test: Antitumor activity in mouse L1210 cells allografted in CDF1 mouse assessed as increase in life span at 1.56 mg/kg, ip administered as qd for 9 days relative to control; format: functional; details: 216 h, route intraperitoneal; summary of the method: as §1
# L1210 [11] = test: Antitumor activity in mouse L1210 cells allografted in CDF1 mouse assessed as increase in life span at 25 mg/kg, ip administered as qd for 9 days relative to control; format: functional; details: 216 h, route intraperitoneal; summary of the method: as §1
# L1210 [12] = test: Antitumor activity in mouse L1210 cells allografted in CDF1 mouse assessed as increase in life span at 20 mg/kg, ip administered as qd for 9 days relative to control; format: functional; details: 216 h, route intraperitoneal; summary of the method: as §1
# Mus musculus [13] = test: Toxicity in CDF1 mouse assessed as change in body weight at 10 mg/kg, ip measured on day 5 relative to control; format: organism-based; parameters: dose 10 mg/kg, route intraperitoneal; details: in vivo; summary of the method: as §2
# Mus musculus [14] = test: Toxicity in CDF1 mouse assessed as change in body weight at 5 mg/kg, ip measured on day 5 relative to control; format: organism-based; parameters: dose 5 mg/kg, route intraperitoneal; details: in vivo; summary of the method: as §2
# L1210 [15] = test: Antitumor activity in mouse L1210 cells allografted in CDF1 mouse assessed as increase in life span at 80 mg/kg, ip administered as qd for 9 days relative to control; format: functional; details: 216 h, route intraperitoneal; summary of the method: as §1
# [16] = Half life of the compound; format: physicochemical
# Mus musculus [17] = test: Toxicity in CDF1 mouse assessed as change in body weight at 50 mg/kg, ip measured on day 5 relative to control; format: organism-based; parameters: dose 50 mg/kg, route intraperitoneal; details: in vivo; summary of the method: as §2
# Mus musculus [18] = test: Toxicity in CDF1 mouse assessed as change in body weight at 80 mg/kg, ip measured on day 5 relative to control; format: organism-based; parameters: dose 80 mg/kg, route intraperitoneal; details: in vivo; summary of the method: as §2
# L1210 [19] = test: Antitumor activity in mouse L1210 cells allografted in CDF1 mouse assessed as increase in life span at 40 mg/kg, ip administered as qd for 9 days relative to control; format: functional; details: 216 h, route intraperitoneal; summary of the method: as §1
# Mus musculus [20] = test: Toxicity in CDF1 mouse assessed as change in body weight at 40 mg/kg, ip measured on day 5 relative to control; format: organism-based; parameters: dose 40 mg/kg, route intraperitoneal; details: in vivo; summary of the method: as §2
# Mus musculus [21] = test: Toxicity in CDF1 mouse assessed as change in body weight at 25 mg/kg, ip measured on day 5 relative to control; format: organism-based; parameters: dose 25 mg/kg, route intraperitoneal; details: in vivo; summary of the method: as §2
# Mus musculus [22] = test: Toxicity in CDF1 mouse assessed as change in body weight at 100 mg/kg, ip measured on day 5 relative to control; format: organism-based; parameters: dose 100 mg/kg, route intraperitoneal; details: in vivo; summary of the method: as §2
# L1210 [23] = test: Antitumor activity in mouse L1210 cells allografted in CDF1 mouse assessed as increase in life span at 12.5 mg/kg, ip administered as qd for 9 days relative to control; format: functional; details: 216 h, route intraperitoneal; summary of the method: as §1
# Mus musculus [24] = test: Toxicity in CDF1 mouse assessed as change in body weight at 200 mg/kg, ip measured on day 5 relative to control; format: organism-based; parameters: dose 200 mg/kg, route intraperitoneal; details: in vivo; summary of the method: as §2
# Mus musculus [25] = test: Toxicity in CDF1 mouse assessed as change in body weight at 20 mg/kg, ip measured on day 5 relative to control; format: organism-based; parameters: dose 20 mg/kg, route intraperitoneal; details: in vivo; summary of the method: as §2
# L1210 [26] = test: Antitumor activity in mouse L1210 cells allografted in CDF1 mouse assessed as increase in life span at 10 mg/kg, ip administered as qd for 9 days relative to control; format: functional; details: 216 h, route intraperitoneal; summary of the method: as §1
# L1210 [27] = test: Antitumor activity in mouse L1210 cells allografted in CDF1 mouse assessed as increase in life span at 5 mg/kg, ip administered as qd for 9 days relative to control; format: functional; details: 216 h, route intraperitoneal; summary of the method: as §1
# [28] = Drug degradation in water solution at 25 degC after 4 hrs by reverse phase liquid chromatography; format: physicochemical; details: read-out: Drug degradation
# Summary of the method: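 Nucleoside in water solution held at 25 °C; the loss of parent compound over time was measured by LC analysis. Degradation was read at 4 h.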
# L1210 [29] = test: Antitumor activity in mouse L1210 cells allografted in CDF1 mouse assessed as increase in life span at 50 mg/kg, ip administered as qd for 9 days relative to control; format: functional; details: 216 h, route intraperitoneal; summary of the method: as §1
# L1210 [30] = test: Antitumor activity in mouse L1210 cells allografted in CDF1 mouse assessed as increase in life span at 200 mg/kg, ip administered as qd for 9 days relative to control; format: functional; details: 216 h, route intraperitoneal; summary of the method: as §1
# L1210 [31] = test: Antitumor activity in mouse L1210 cells allografted in CDF1 mouse assessed as increase in life span at 100 mg/kg, ip administered as qd for 9 days relative to control; format: functional; details: 216 h, route intraperitoneal; summary of the method: as §1
SMILES,ILS at 3.12 mg/kg (L1210 [1]),Activity (Mus musculus [3]),ILS at 6.25 mg/kg (L1210 [4]),Activity (Mus musculus [5]),Activity (Mus musculus [6]),ILS at 0.78 mg/kg (L1210 [7]),Activity (Mus musculus [8]),Activity (Mus musculus [9]),ILS at 1.56 mg/kg (L1210 [10]),ILS at 25 mg/kg (L1210 [11]),Activity (Mus musculus [17]),Activity (Mus musculus [21]),Activity (Mus musculus [22]),ILS at 12.5 mg/kg (L1210 [23]),Activity (Mus musculus [24]),other results
Nc1ncn([C@@H]2O[C@H](CO)[C@@H](O)[C@H]2O)c(=O)n1 [AZACITIDINE],33%,-6.1 g,1%,-1.3 g,Toxic,26%,-5.3 g,-2 g,66%,,,,,,,degraded at 5.5 h [2]: 15%
Nc1ccn([C@@H]2O[C@H](CO)[C@@H](O)[C@@H]2O)c(=O)n1 [CYTARABINE],28%,0.3 g,34%,,-0.4 g,,0.3 g,,,121%,-1.8 g,0 g,Non-toxic,91%,Non-toxic,ILS at 20 mg/kg (L1210 [12]): 127%; Activity (Mus musculus [13]): -0.2 g; Activity (Mus musculus [14]): 0.4 g; ILS at 80 mg/kg (L1210 [15]): 92%; half-life [16]: 34 h; Activity (Mus musculus [18]): -1.8 g; ILS at 40 mg/kg (L1210 [19]): 123%; Activity (Mus musculus [20]): -1 g; Activity (Mus musculus [25]): -0.3 g; ILS at 10 mg/kg (L1210 [26]): 84%; ILS at 5 mg/kg (L1210 [27]): 47%
Nc1ncn([C@@H]2O[C@H](CO)[C@@H](O)[C@@H]2O)c(=O)n1 [FAZARABINE],28%,-2.5 g,41%,-1.3 g,-3.7 g,39%,-3.3 g,-1.2 g,66%,58%,-3.3 g,-4 g,-4 g,58%,-2.8 g,degraded at 4 h [28]: 15%; ILS at 50 mg/kg (L1210 [29]): 92%; ILS at 200 mg/kg (L1210 [30]): 19%; ILS at 100 mg/kg (L1210 [31]): 80%
